bIAP act – increases bovine intestinal alkaline phosphatase activity. purified bovine IAP, CDP-star luminescence, 30 min; active compounds read high; fold of DMSO-control signal, blank-subtracted. activation factor at 20 µM. 0.17% of 200,000 active. AID 1016;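 active = activation factor of 2 or more at 20 µM, a signal rise over negative controls twice the positive control's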
mIAP act – increases mouse intestinal alkaline phosphatase activity; muIAP, CDP-Star luminescence, 30 min; active compounds read high; 1 = vehicle-only enzyme signal, 0 = enzyme-free wells; activation factor at 10 µM; 0.24% of 330,000 active;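 active = activation factor of at least 2 at 20 µM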
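System: mouse IAP enzyme. Reagent: CDP-Star chemiluminescent phosphatase substrate. Benchmarks: DMSO wells, no-enzyme wells. Times: 30 min enzyme-substrate-compound incubation at room temperature. Detection: luminescence from enzymatic CDP-Star hydrolysis. Doses: test compounds delivered from DMSO solution.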
bIAP inh – intestinal alkaline phosphatase (bovine) inhibition; 190,000 tested, under 10 active; purified bovine IAP, CDP-star luminescence, 30 min; inhibition, % at 20 µM;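 active = over 50% inhibition of intestinal alkaline phosphatase at 20 µM in the single-dose screen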
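Assay system: bovine IAP enzyme; medium: DEA buffer 100 mM, pH 9.8, with MgCl2 1.0 mM, ZnCl2 0.02 mM; doses: 20 µM single dose; incubation: enzyme reaction for 30 min at room temperature; detection: CDP-star luminescence signal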
hIAP block – blocks human intestinal alkaline phosphatase; purified IAP, CDP-Star luminescence, 30 min; P09923; inhibition, % at 10 µM; AID 2544; 0.12% of 330,000 active;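 active = inhibition reaching a set limit with compound at 10 µM in the primary screen, cut at about 35% in these data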;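 note: plate controls were DMSO wells with enzyme for no effect and no-enzyme buffer wells for full effect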
Target sequence (P09923 whole entry, looked up): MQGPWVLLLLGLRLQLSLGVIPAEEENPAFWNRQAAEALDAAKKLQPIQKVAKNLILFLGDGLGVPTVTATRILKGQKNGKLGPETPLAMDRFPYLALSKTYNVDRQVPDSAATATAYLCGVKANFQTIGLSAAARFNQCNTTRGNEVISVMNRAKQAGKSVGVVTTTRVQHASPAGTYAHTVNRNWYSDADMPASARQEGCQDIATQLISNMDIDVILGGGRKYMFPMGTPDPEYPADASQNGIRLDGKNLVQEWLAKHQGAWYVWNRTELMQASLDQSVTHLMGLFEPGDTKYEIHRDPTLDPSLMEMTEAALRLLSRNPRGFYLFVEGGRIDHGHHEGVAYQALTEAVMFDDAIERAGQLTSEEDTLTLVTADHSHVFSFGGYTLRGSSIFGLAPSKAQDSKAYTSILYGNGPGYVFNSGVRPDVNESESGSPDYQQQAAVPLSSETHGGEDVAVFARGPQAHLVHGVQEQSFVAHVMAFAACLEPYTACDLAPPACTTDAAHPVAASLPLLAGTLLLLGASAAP
mIAP inh – mouse IAP inhibition | purified mouse IAP, CDP-Star luminescence, 30 min | 0.2% of 330,000 active | inhibition, % at 10 µM;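 active = inhibition of at least 40% at 10 µM in the primary screen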;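 note: plate controls were DMSO with enzyme for no effect and no enzyme wells for full effect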
hIAP activ – increases human intestinal alkaline phosphatase activity. P09923. purified human IAP, CDP-Star luminescence, 30 min; active compounds read high; 1 = vehicle-only enzyme, 0 = enzyme-free background. activation factor at 10 µM. 0.16% of 330,000 active;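 active = activation factor of the enzyme at least 2-fold when tested at 20 µM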
hIAP act conf – human IAP activation confirmation | shares compounds with hIAP activ | 10% of 880 active | AID 434926 | activation (%Activity, negative = activation), % at 8.3 µM | purified IAP, CDP-Star luminescence, 30 min; active compounds read low;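 active = at least twofold enzyme activation in any of six single-dose repeats, which the averaged readout prints as negative percent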
* = called active by the depositor; nt = no result given. Rows were chosen to be rich in hits. Some 0.79% of all compounds tested hit in one or more screens of this group.

SMILES | bIAP act | mIAP act | bIAP inh | hIAP block | mIAP inh | hIAP activ | hIAP act conf
COCCCNC(=O)C(=O)N/N=C/c1cc2c(cc1Br)OCO2 | 1.1 | 1.1 | -14 | -3 | -7 | 1 | nt
CCOC(=O)c1cnc(-n2nc(C)cc2C)nc1NNc1nc(C)cc(C)n1 | nt | 0.66 | nt | -100 | 34 | 2 | 72
CC(=O)c1ccc(S(=O)(=O)N2CCC(NC(=O)Nc3cccc(F)c3)CC2)cc1 | 1.1 | 1.2 | -13 | -21 | -21 | 1.2 | nt
CC(C)CNC(=S)NC(=O)c1csc([N+](=O)[O-])c1 | nt | 0.89 | nt | -18 | 11 | 1.2 | nt
CCCCCC(=O)Nc1ccc(Cl)cn1 | 1 | 1.2 | -2 | 70* | -21 | 0.3 | -33
CCC(C)NC(=O)N[C@@H](Cc1ccccc1)C(=O)O (stereo partly drawn) | 1 | 1 | 0 | 2 | -5 | 0.98 | nt
C[n+]1c(/C=C/c2ccc(O)cc2)ccc2ccccc21 | nt | 0.72 | nt | 44* | 28 | 0.56 | 4
C=CCn1cc(F)c(=O)n(CC=C)c1=O | 0.9 | 1 | 7 | -7 | -2 | 1.1 | nt
COc1ccc(CNC(=O)c2cc(-c3cc(C)ccc3O)n[nH]2)cc1 | nt | 1.7 | nt | -138 | -70 | 2.4* | -34
Cc1ccc(CN2CCC(C(=O)Nc3cccc(-c4cccc(F)c4)c3)CC2)o1 | nt | 2.4* | nt | -122 | -142 | 2.2* | 2
N#C/C(=C/c1ccc(-c2ccc(S(N)(=O)=O)cc2)o1)C(=O)Nc1ccccc1 | 1 | 0.72 | 2 | -5 | 28 | 1 | nt
COc1ccccc1C(=O)NNC(=O)c1csc(N2CCOCC2)n1 | nt | 0.98 | nt | -105 | 2 | 2* | 2
O=C(COc1c(Cl)cccc1Cl)NN1C(=O)CSC1=S | 1.3 | 0.78 | -28 | -1 | 22 | 1 | nt
CC(=O)Nc1cccc(NC(=O)COC(=O)C2CC3CCCC(C2)C3=O)c1 (stereo not drawn) | nt | 0.88 | nt | -12 | 12 | 1.1 | nt
O=C(CN1C(=O)c2ccccc2S1(=O)=O)NCc1cccs1 | nt | 0.99 | nt | 45* | 1 | 0.55 | -50
Cc1nc2c3cnn(-c4ccccc4)c3ncn2n1 | 0.9 | 1 | 14 | 73* | -1 | 0.27 | 4
Cc1ccc(C2=NN(CCC(=O)NC3CCCC3)C(=O)CC2)cc1 | nt | 0.91 | nt | -15 | 9 | 1.1 | nt
COc1cccc(NC(=O)NC2CCN(Cc3nnnn3Cc3ccc4c(c3)OCO4)CC2)c1 | nt | 2.5* | nt | -48 | -150 | 1.5 | nt
CC(=O)Nc1ccc(C(=O)OCCCOC(=O)c2ccc(NC(C)=O)cc2)cc1 | nt | 1 | nt | 2 | -1 | 0.98 | nt
Oc1ccc(/C=N/Nc2ncnc3nc[nH]c23)cc1 | nt | 0.77 | nt | -45 | 23 | 1.4 | nt
COc1ccc(NC(=O)C2CCN(Cc3cnn(-c4ccccc4)c3-n3cccc3)CC2)cc1OC | 3.3* | 1.7 | -225 | -100 | -71 | 2* | -55
Cc1ccccc1S(=O)(=O)NNC(=O)C(=O)NNc1ccccn1 | 1.5 | 0.91 | -49 | -210 | 9 | 3.1* | 1
COn1c(SCc2cccnc2)nc2ccccc2c1=O | 1 | 1 | 0 | 6 | -2 | 0.94 | nt
CCCCNc1nc2ccccc2[nH]1 | 3.1* | 0.91 | -210 | -14 | 9 | 1.1 | nt
Cn1c(CN2CCCCC2)nc2cc(NC(=O)c3ccccc3)ccc21 | 1 | 1 | -4 | 11 | -1 | 0.89 | nt
SMILES | bIAP act | mIAP act | bIAP inh | hIAP block | mIAP inh | hIAP activ | hIAP act conf
CCc1ccccc1NC(=O)NC1CC2CCC(C1)N2Cc1cccs1 (stereo not drawn) | 1.2 | 1.2 | -17 | -4 | -22 | 1 | nt
CCN=C1SC(C(=O)Nc2cccc(C)c2)CC(=O)N1CC (stereo not drawn) | 0.9 | 1 | 9 | -6 | 0 | 1.1 | nt
O=C(NNc1nc(=O)c2cccnc2s1)c1ccccc1O | 0.9 | 0.81 | 8 | -186 | 19 | 2.9* | 14
CCOc1ccc2oc(C(=O)NNC(=O)c3ccccc3O)c(C)c2c1 | nt | 0.78 | nt | -137 | 22 | 2.4* | -37
CCOC(=O)c1ccc(NC(=S)NCCc2ccccc2)cc1 | 0.6 | 1.8 | 40 | -11 | -82 | 1.1 | nt
O=C1Nc2ccc(Br)cc2C12NNc1ccccc1O2 (stereo not drawn) | 0.5 | 0.66 | nt | -398 | 34 | 5* | 35
CCn1c2ccccc2c2cc(/C=N/n3c(-c4cc(C)[nH]n4)n[nH]c3=S)ccc21 | nt | 1.1 | nt | -106 | -9 | 2.1* | 14
Cc1ccc(C(=O)NNC(=O)c2n[nH]c(=O)c3ccccc23)cc1C | nt | 0.84 | nt | -118 | 16 | 2.2* | -41
Cc1ccc(C2c3c(-c4ccccc4O)n[nH]c3C(=O)N2Cc2ccncc2)cc1 (stereo not drawn) | 0.9 | 1.1 | 14 | -131 | -12 | 2.3* | -23
O=C(Nc1ccc(OC(F)(F)F)cc1)NC1CCC(Oc2ccc(C(=O)O)cc2)CC1 (stereo not drawn) | nt | 1.3 | nt | -280 | -33 | 3.8* | -35
CCOc1cccc(OCCOCCOc2ccccc2C(C)=O)c1 | 0.9 | 1.1 | 9 | -124 | -7 | 2.2* | -219*
COc1ccc(S(=O)(=O)N(C)C)cc1NC(=O)COC(=O)Cn1cnc2ccccc2c1=O | nt | 1.1 | nt | 1 | -12 | 0.99 | nt
CSCCC(NC(=O)c1ccccc1Br)C(=O)NNC(=O)c1csc(N2CCOCC2)n1 (stereo not drawn) | nt | 0.94 | nt | -110 | 6 | 2.1* | -6
Cc1ccc(NC(=O)C2CCN(S(=O)(=O)c3ccc4c(c3)NC(=O)C(C)S4)CC2)cc1Cl (stereo not drawn) | nt | 2.4* | nt | -53 | -137 | 1.5 | nt
CCCCC(CC)C(=O)Nc1cc(=O)[nH]c2nc3ccccc3n12 (stereo not drawn) | nt | 0.96 | nt | -102 | 4 | 2* | 5
COc1cccc(NC(=O)Nc2cc(C)ccc2OC)c1 | 1 | 1.3 | 2 | 25 | -26 | 0.75 | nt
Cc1cccc(NC(=O)CCc2ccc(C)o2)c1 | 1 | 0.99 | -3 | 37* | 1 | 0.63 | -26
CN(C)c1ccc(/C=C2/C=C(c3ccc4c(c3)CCCC4)OC2=O)cc1 | nt | 0.67 | nt | 43* | 33 | 0.57 | 4
COCCNC(=O)C1CCCN(c2nn3c(=O)cc(C)nc3s2)C1 (stereo not drawn) | 1 | 0.97 | 3 | -11 | 3 | 1.1 | nt
C=CCN1C=CC(=CC=C(C#N)C#N)C=C1 | nt | 0.69 | nt | 35* | 31 | 0.65 | -4

Bioassay records as filed in PubChem BioAssay.
